# From ChEMBL document CHEMBL4689842, “EUbOPEN Chemogenomics Library wave 1” (2021)
# System: Fibroblast
# Assay: Multiplex assay against human fibroblast
# Format: toxicity, cell-based
# How it was run: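 Live cells were stained at seeding with Hoechst33342, BioTracker Green Microtubule Cytoskeleton Dye, MitoTracker Red and Annexin V Alexa Fluor 680, then imaged on a CQ1 microscope at 37°C and 5% CO2 after compound addition. CellPathfinder machine-learning gating split cells into Hoechst high-intensity objects or normal cells. Normal cells were split into healthy, pyknosed or fragmented nuclei, and pyknosed cells into mitotic or apoptotic. Tubulin, mitochondrial-mass and membrane-permeability phenotypes are per cents of healthy-nucleus cells.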
# [1] = 12 h, 1 µM, compound concentration 1 uM, replicate 1
# [2] = 12 h, 1 µM, compound concentration 1 uM, replicate 2
# [3] = 12 h, 10 µM, compound concentration 10 uM, replicate 1
# [4] = 12 h, 10 µM, compound concentration 10 uM, replicate 2
# [5] = 24 h, 1 µM, compound concentration 1 uM, replicate 1
# [6] = 24 h, 1 µM, compound concentration 1 uM, replicate 2
# [7] = 24 h, 10 µM, compound concentration 10 uM, replicate 1
# [8] = 24 h, 10 µM, compound concentration 10 uM, replicate 2
# [9] = 48 h, 1 µM, compound concentration 1 uM, replicate 1
# [10] = 48 h, 1 µM, compound concentration 1 uM, replicate 2
# [11] = 48 h, 10 µM, compound concentration 10 uM, replicate 1
# [12] = 48 h, 10 µM, compound concentration 10 uM, replicate 2
smiles,measurement,setting,value
CC(C)NCC(O)COc1ccc(CCOCC2CC2)cc1.Cl (stereo not drawn) [BETAXOLOL HYDROCHLORIDE],Population Apoptotic (%),[1],41%
same,Population Fragmented Nuclei (%),[1],22%
same,Population Healthy Nuclei (%),[1],47%
same,Population Hoechst High Intensity Objects (%),[1],4%
same,Population Membrane Permeable-Phenotype (%),[1],23%
same,Population Mitochondria Different-Phenotype (%),[1],2%
same,Population Mitotic Cells (%),[1],58%
same,Population Normal (%),[1],95%
same,Population Pyknosed Nuclei (%),[1],30%
same,Population Tubulin-Different-Phenotype (%),[1],39%
same,Total Cell Count,[1],84
same,Population Apoptotic (%),[2],100%
same,Population Fragmented Nuclei (%),[2],2%
same,Population Healthy Nuclei (%),[2],95%
same,Population Hoechst High Intensity Objects (%),[2],16%
same,Population Membrane Permeable-Phenotype (%),[2],6%
same,Population Mitotic Cells (%),[2],0%
same,Population Normal (%),[2],83%
same,Population Pyknosed Nuclei (%),[2],2%
same,Population Tubulin-Different-Phenotype (%),[2],9%
same,Total Cell Count,[2],55
same,Population Apoptotic (%),[3],67%
same,Population Fragmented Nuclei (%),[3],17%
same,Population Healthy Nuclei (%),[3],55%
same,Population Hoechst High Intensity Objects (%),[3],16%
same,Population Membrane Permeable-Phenotype (%),[3],10%
same,Population Mitochondria Different-Phenotype (%),[3],17%
same,Population Mitotic Cells (%),[3],32%
same,Population Normal (%),[3],83%
same,Population Pyknosed Nuclei (%),[3],26%
same,Population Tubulin-Different-Phenotype (%),[3],58%
same,Total Cell Count,[3],125
same,Population Apoptotic (%),[4],23%
same,Population Fragmented Nuclei (%),[4],9%
same,Population Healthy Nuclei (%),[4],77%
same,Population Hoechst High Intensity Objects (%),[4],7%
same,Population Membrane Permeable-Phenotype (%),[4],5%
same,Population Mitochondria Different-Phenotype (%),[4],72%
same,Population Mitotic Cells (%),[4],76%
same,Population Normal (%),[4],92%
same,Population Pyknosed Nuclei (%),[4],13%
same,Population Tubulin-Different-Phenotype (%),[4],49%
same,Total Cell Count,[4],107
same,Population Apoptotic (%),[5],30%
same,Population Fragmented Nuclei (%),[5],20%
same,Population Healthy Nuclei (%),[5],55%
same,Population Hoechst High Intensity Objects (%),[5],9%
same,Population Membrane Permeable-Phenotype (%),[5],30%
same,Population Mitochondria Different-Phenotype (%),[5],4%
same,Population Mitotic Cells (%),[5],70%
same,Population Normal (%),[5],90%
same,Population Pyknosed Nuclei (%),[5],24%
same,Population Tubulin-Different-Phenotype (%),[5],34%
same,Total Cell Count,[5],92
same,Population Apoptotic (%),[6],33%
same,Population Fragmented Nuclei (%),[6],3%
same,Population Healthy Nuclei (%),[6],85%
same,Population Hoechst High Intensity Objects (%),[6],5%
same,Population Membrane Permeable-Phenotype (%),[6],4%
same,Population Mitochondria Different-Phenotype (%),[6],6%
same,Population Mitotic Cells (%),[6],66%
same,Population Normal (%),[6],94%
same,Population Pyknosed Nuclei (%),[6],10%
same,Population Tubulin-Different-Phenotype (%),[6],2%
same,Total Cell Count,[6],59
same,Population Apoptotic (%),[7],74%
same,Population Fragmented Nuclei (%),[7],25%
same,Population Healthy Nuclei (%),[7],50%
same,Population Hoechst High Intensity Objects (%),[7],15%
same,Population Membrane Permeable-Phenotype (%),[7],19%
same,Population Mitochondria Different-Phenotype (%),[7],21%
same,Population Mitotic Cells (%),[7],25%
same,Population Normal (%),[7],84%
same,Population Pyknosed Nuclei (%),[7],23%
same,Population Tubulin-Different-Phenotype (%),[7],64%
same,Total Cell Count,[7],133
same,Population Apoptotic (%),[8],40%
same,Population Fragmented Nuclei (%),[8],7%
same,Population Healthy Nuclei (%),[8],78%
same,Population Hoechst High Intensity Objects (%),[8],5%
same,Population Membrane Permeable-Phenotype (%),[8],5%
same,Population Mitochondria Different-Phenotype (%),[8],78%
same,Population Mitotic Cells (%),[8],60%
same,Population Normal (%),[8],94%
same,Population Pyknosed Nuclei (%),[8],15%
same,Population Tubulin-Different-Phenotype (%),[8],46%
same,Total Cell Count,[8],106
same,Population Apoptotic (%),[9],76%
same,Population Fragmented Nuclei (%),[9],33%
same,Population Healthy Nuclei (%),[9],50%
same,Population Hoechst High Intensity Objects (%),[9],12%
same,Population Membrane Permeable-Phenotype (%),[9],30%
same,Population Mitochondria Different-Phenotype (%),[9],4%
same,Population Mitotic Cells (%),[9],23%
same,Population Normal (%),[9],87%
same,Population Pyknosed Nuclei (%),[9],15%
same,Population Tubulin-Different-Phenotype (%),[9],45%
same,Total Cell Count,[9],95
same,Population Apoptotic (%),[10],83%
same,Population Fragmented Nuclei (%),[10],27%
same,Population Healthy Nuclei (%),[10],67%
same,Population Membrane Permeable-Phenotype (%),[10],13%
same,Population Mitochondria Different-Phenotype (%),[10],1%
same,Population Mitotic Cells (%),[10],16%
same,Population Pyknosed Nuclei (%),[10],4%
same,Population Tubulin-Different-Phenotype (%),[10],35%
same,Total Cell Count,[10],157
same,Population Apoptotic (%),[11],76%
same,Population Fragmented Nuclei (%),[11],41%
same,Population Healthy Nuclei (%),[11],50%
same,Population Hoechst High Intensity Objects (%),[11],24%
same,Population Membrane Permeable-Phenotype (%),[11],22%
same,Population Mitochondria Different-Phenotype (%),[11],4%
same,Population Mitotic Cells (%),[11],23%
same,Population Normal (%),[11],75%
same,Population Pyknosed Nuclei (%),[11],8%
same,Population Tubulin-Different-Phenotype (%),[11],55%
same,Total Cell Count,[11],196
same,Population Apoptotic (%),[12],100%
same,Population Fragmented Nuclei (%),[12],48%
same,Population Hoechst High Intensity Objects (%),[12],20%
same,Population Membrane Permeable-Phenotype (%),[12],15%
same,Population Mitochondria Different-Phenotype (%),[12],2%
same,Population Mitotic Cells (%),[12],0%
same,Population Normal (%),[12],79%
same,Population Pyknosed Nuclei (%),[12],0%
same,Population Tubulin-Different-Phenotype (%),[12],66%
same,Total Cell Count,[12],278
